Assay outcomes: PubChem BioAssay, The Scripps Research Institute Molecular Screening Center
CHO parental Ca – counter-screen for OX1R antagonists: effect in parental CHO cells. parental CHO-K1, ATP-induced calcium, Fluo-8 fluorescence. inhibition, % at 5.6 µM. 0.63% of 330,000 active. AID 463079;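 active = inhibition above that plate's mean sample inhibition plus 3 SD, cut at about 26% in these data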;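 note: 0% = ATP-challenged DMSO wells and 100% = DMSO wells without ATP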
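Assay system: untransfected parental CHO cell line. Also added: ATP agonist challenge. Dosing: one dose, 5.6 µM nominal. Measured by: Fluo-8 fluorescence. Read-out: % inhibition. Benchmarks: ATP wells versus no-ATP DMSO wells. Repeats: no replicates.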
TAAR1 antag – human TAAR1 antagonism; Q96RJ0; CHO RD-HGA16 TAAR1, Fluo-8 calcium fluorescence, antagonist; inhibition, % at 3 µM; 1.5% of 360,000 active;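 active = inhibition above a per-plate cutoff, the mean inhibition of test compounds on that plate plus 3 SD, cut at about 49% in these data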;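 note: 0% = DMSO plus EC80 beta-PEA response and 100% = DMSO alone without agonist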
Target sequence (Q96RJ0 whole entry, looked up): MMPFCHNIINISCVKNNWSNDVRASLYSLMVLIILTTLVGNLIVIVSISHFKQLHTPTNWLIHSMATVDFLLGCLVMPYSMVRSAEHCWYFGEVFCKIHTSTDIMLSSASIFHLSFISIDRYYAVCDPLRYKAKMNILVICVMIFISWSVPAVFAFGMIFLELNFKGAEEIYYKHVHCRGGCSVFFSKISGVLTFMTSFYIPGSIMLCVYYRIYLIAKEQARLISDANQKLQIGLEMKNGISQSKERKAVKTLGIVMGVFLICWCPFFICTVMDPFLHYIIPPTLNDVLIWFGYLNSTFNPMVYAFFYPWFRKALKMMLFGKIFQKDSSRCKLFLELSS
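test system = CHO RD-HGA16 cells bearing hTAAR1 | replication = singlicate | controls = DMSO-only wells and EC80 β-PEA-stimulated wells | reagent = EC80 β-phenethylamine stimulus | read-out basis = percent inhibition of PEA-evoked calcium signal, max/basal emission ratio | schedule = seeding 17-24 h prior, 75-min 37 °C, 30-min RT dye loading | signal = kinetic Fluo-8 calcium fluorescence measurement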
OX1R antag-1 – antagonists of human orexin 1 receptor (OX1R) | OX1R-expressing cells, FRET antagonist read-out | inhibition, % at 6.6 µM | 1.8% of 330,000 active | AID 485270; in the data active = inhibition mostly above about 38%, no sharp cut-off; inactive = mostly below about 40%;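 note: 0% = agonist challenge alone and 100% = reference antagonist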
Target sequence (O43613 whole entry, looked up): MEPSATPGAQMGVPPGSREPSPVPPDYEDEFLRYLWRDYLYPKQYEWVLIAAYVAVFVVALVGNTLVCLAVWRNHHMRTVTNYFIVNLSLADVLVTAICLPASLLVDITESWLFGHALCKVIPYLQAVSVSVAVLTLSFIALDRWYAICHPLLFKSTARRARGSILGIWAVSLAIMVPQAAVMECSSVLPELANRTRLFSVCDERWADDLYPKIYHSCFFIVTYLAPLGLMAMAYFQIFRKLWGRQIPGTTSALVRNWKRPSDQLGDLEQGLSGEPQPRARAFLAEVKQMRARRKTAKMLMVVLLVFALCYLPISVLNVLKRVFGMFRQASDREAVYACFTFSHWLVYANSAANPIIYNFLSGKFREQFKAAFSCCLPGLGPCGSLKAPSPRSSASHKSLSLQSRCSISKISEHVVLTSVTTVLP
OX1R antag-2 – human HCRTR1 antagonism; inhibition, % at 5 µM; 0.43% of 330,000 active; O43613; CHO/OX1R cells, Fluo-8 calcium fluorescence, orexin A;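 active = inhibition above its plate's threshold, mean inhibition of all tested compounds on the plate plus 3 SD, cut at about 37% in these data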;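 note: 0% = orexin A challenge wells and 100% = SB-334867-A antagonist wells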
TAAR1 ag – agonists of human TAAR1; CHO RD-HGA16 TAAR1, Fluo-8 calcium fluorescence; vehicle wells 0%, saturating PEA agonist 100%; AID 624467; 0.99% of 360,000 active; activation, % at 3 µM;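 active = activation above the mean activation of all test compounds in the run plus 3 SD, cut at about 38% in these data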
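Test system: RD-HGA16 (CHO) cells co-expressing Gα16 and hTAAR1 / Benchmarks: DMSO vehicle as 0%, PEA at EC100 as 100% / Repeats: no replicates (n 1) / Measure: % activation from peak over basal fluorescence ratio, DMSO-to-PEA scaled / Timing: 17-24 h plating, Fluo-8 75 min 37 °C, 30 min RT / Technique: kinetic Fluo-8 calcium fluorescence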
OX1R Ca confirm – OX1R (human) antagonism, confirmed; AID 492963; 38% of 1,100 active; shares compounds with OX1R antag-2; CHO/OX1R cells, orexin A calcium Fluo-8 fluorescence; inhibition, % at 5 µM; in the data active = inhibition above about 29%;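 note: 0% = agonist challenge alone and 100% = reference antagonist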
CHO Ca counter – counter-screen: parental CHO calcium response change, triplicate; shares compounds with OX1R antag-2; parental CHO-K1, ATP-induced calcium, Fluo-8 fluorescence; inhibition, % at 5.6 µM; 9.3% of 1,100 active; AID 492965;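 active = inhibition above a per-plate limit, the mean inhibition of that plate's test compounds plus 3 SD, cut at about 25% in these data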;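 note: 0% = ATP challenge with DMSO and 100% = DMSO without ATP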
OX1R HTRF conf – OX1R (human) antagonism, HTRF confirmed. shares compounds with OX1R antag-1. OX1R-expressing cells, HTRF antagonist assay. inhibition, % at 6.6 µM. 49% of 1,800 active. AID 492964; in the data active = inhibition above about 55%;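 note: CHO cells expressing OX1R stimulated with orexin A at about EC80; 0% = agonist challenge alone and 100% = reference antagonist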
CHO-K1 HTRF cnt – signal in parental CHO-K1 cells, OX1R antagonist counter-screen. AID 493232. shares compounds with OX1R antag-1. inhibition, % at 6.6 µM. HTRF counterscreen. 48% of 1,800 active; in the data active = inhibition above about 17%;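 note: 0% = agonist challenge with vehicle and 100% = vehicle alone without agonist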
TAAR1 ag conf – confirmation of human TAAR1 agonists; shares compounds with TAAR1 ag; CHO RD-HGA16 TAAR1, Fluo-8 calcium fluorescence; scaled: DMSO 0%, maximal phenethylamine 100%; activation, % at 3 µM; 82% of 2,400 active; AID 651783;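 active = activation above a cutoff set at the run's mean compound activation plus 3 SD, cut at about 39% in these data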
Ga16 nonsel ag – nonselective agonist in parental cells, TAAR1 agonist counter-screen; shares compounds with TAAR1 ag; 50% of 2,400 active; CHO-Ga16 parental, Fluo-8 calcium fluorescence; normalized to maximal ATP response, DMSO zero; activation, % at 3 µM;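 active = activation above the run cutoff, the mean activation over all tested wells plus 3 SD, cut at about 12% in these data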;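 note: 0% = DMSO wells and 100% = maximal ATP response on the peak over basal ratio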
TAAR1 desensitize – counter-screen for human TAAR1 agonists: agonists that desensitize TAAR1. shares compounds with TAAR1 ag. CHO RD-HGA16 hTAAR1, Fluo-8 calcium, beta-PEA response inhibition. inhibition, % at 3 µM. 46% of 2,400 active. AID 651951;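 active = inhibition above the run cutoff, the mean inhibition of all test compounds plus 3 SD, cut at about 49% in these data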;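 note: beta-PEA stimulus applied at its EC80; loss of beta-PEA calcium signal after compound pretreatment read as receptor desensitization; 0% = DMSO with beta-PEA at EC80 and 100% = DMSO alone without agonist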
Ga16 nonsel ant – nonselective Ga16 antagonist in TAAR1 agonist counter-screen | shares compounds with TAAR1 ag | CHO-Ga16 ATP-induced calcium, Fluo-8 fluorescence | inhibition, % at 3 µM | 39% of 2,400 active;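 active = inhibition above the plate's mean compound inhibition plus 3 SD, computed per plate, cut at about 22% in these data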;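 note: 0% = EC80 ATP with DMSO and 100% = DMSO wells without ATP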
* marks the source's active call; other numbers are inactive results; . = not tested or not shown; + = active, no number; ! = not active in a repeat. Compounds with a hit are over-represented: about 3.9% of the library has one in this group of screens.

SMILES	CHO parental Ca	TAAR1 antag	OX1R antag-1	OX1R antag-2	TAAR1 ag	OX1R HTRF conf	CHO-K1 HTRF cnt	others
CCOc1cc(CNCCc2c[nH]c3ccccc23)cc(Cl)c1OC	-17	21	105*	-37	18	17	3
CC1(C)CSC(=NCc2ccccc2)N1	20	88*	8	29	132*	.	.	OX1R Ca confirm=63*;CHO Ca counter=35*;TAAR1 ag conf=111*;Ga16 nonsel ag=81*;TAAR1 desensitize=95*;Ga16 nonsel ant=68*
CNc1ccc2nc3ccccc3[n+](C)c2c1	6	-12	94*	-8	3	66*	145*
CCOC(=O)c1c(N)n(CCCOC(=O)c2ccco2)c2nc3ccccc3nc12	-6	6	83*	-11	5	36	22*
COc1ccc(CN2Cc3cc(N4CCCCC4)ccc3-n3nncc3C2)cc1	.	-25	.	.	7	.	.
N#CC(C#N)=NNc1ccc(S(N)(=O)=O)cc1	-4	-4	84*	-4	-1	19	-1
O=C(O)CCl	.	7	.	.	0	.	.
COc1ccc2c(c1)C13CCN4CC5=CCOC6CC(=O)N2C1C6C5CC43 (stereo not drawn)	.	-13	.	.	10	.	.
Cn1c(O)c(N=Nc2ccc(S(=O)(=O)N3CCOCC3)cc2)c(=O)n(C)c1=O	-10	-4	86*	3	2	50	74*
Cn1c(=O)c2nncnc2n(C)c1=O	-4	-13	125*	-12	2	45	75*
O=[N+]([O-])c1ccc(N2CCCC2)c2ncccc12	-15	-29	51	4	-3	.	.
O=c1[nH]c(O)c(N=Nc2cc([N+](=O)[O-])ccc2O)c(=O)[nH]1	4	18	+	-5	3	71*	93*
COC(=O)C1=C(c2ccccc2OCc2ccccc2)C[C@@H]2CC[C@H]1N2C(=O)NCCOc1ccccc1Cl	-11	33	53*	62*	23	70*	-2	OX1R Ca confirm=33*;CHO Ca counter=-10
CCCOc1ccccc1NP(=O)(Oc1ccccc1)Oc1ccccc1	-18	21	14	-28	5	.	.
NC(N)=Nc1ccc2[nH]c3c(c2c1)C[C@@]1(O)[C@H]2Cc4ccc(O)c5c4[C@@]1(CCN2CC1CC1)C3O5 (stereo partly drawn)	-10	-18	3	-2	1	.	.
Oc1ccc(C2NCc3ccccc3-n3cccc32)cc1Cl (stereo not drawn)	3	-11	23	0	18	.	.	OX1R Ca confirm=0;CHO Ca counter=-10
CN1CCN(c2ccc([N+](=O)[O-])c3no[n+]([O-])c23)CC1	22	7	77*	13	26	74*	107*
O=C1C(=O)c2ccccc2-c2ccccc21	-18	-4	106*	4	6	61*	29*
CCC(C(=O)N1CCC2(CC1)OCCO2)n1c2ccccc2c2nc(=O)cc(C)n21 (stereo not drawn)	-21	-15	6	-26	9	.	.
C=Cc1cc(OC)c2c(c1)c(=O)oc1c2cc(OC)c2c(O)ccc(C3OC(C)C(O)C(C)(O)C3O)c21 (stereo not drawn)	.	15	.	.	0	.	.
COc1cccc(CC(=O)N(C)C2CCCN(Cc3ccccc3F)C2)c1 (stereo not drawn)	-3	-10	34	-21	-1	.	.
Cc1c(CCC(=O)N2C[C@H]3C[C@@H](C2)c2cccc(=O)n2C3)c(=O)oc2c(C)c(O)ccc12	.	12	.	.	1	.	.
Cc1ccc2c(C)cccc2c1	.	-17	.	.	5	.	.
CN1CC=C2C(C#N)=C(N)C(C#N)(C#N)C(c3ccncc3)C2C1 (stereo not drawn)	1	.	102*	-2	.	18	24*
CN1CCN(c2cccc3c2C(=O)c2ccccc2C3=O)CC1	.	-14	.	.	3	.	.
SMILES	CHO parental Ca	TAAR1 antag	OX1R antag-1	OX1R antag-2	TAAR1 ag	OX1R HTRF conf	CHO-K1 HTRF cnt	others
COC(=O)C1=C(c2cccc(OCc3ccccc3)c2)C[C@@H]2CC[C@H]1N2C(=O)NCc1ccccc1	-34	15	7	-22	3	.	.
COc1cccc(OP(=O)(Nc2ccccc2)Oc2cccc(OC)c2)c1	-4	.	60*	45*	.	47	0	OX1R Ca confirm=29*;CHO Ca counter=0
Cc1nc2c(=O)n(C)c(=O)nc-2n(C)n1	-8	8	+	2	11	84*	100*
CC[C@@H](CO)NC(=O)[C@@H]1C=C2c3cccc4c3c(cn4C)C[C@H]2N(C)C1	0	-25	84*!	1	3	20	19*
CCCCCCn1c(=O)c(C(=O)Nc2ncccc2C)c(O)c2ccccc21	20	74*	13	30	106*	.	.	OX1R Ca confirm=0;CHO Ca counter=6;TAAR1 ag conf=55*;Ga16 nonsel ag=30*;TAAR1 desensitize=48;Ga16 nonsel ant=35*
O=C(O)C(Cc1cnc[nH]1)NS(=O)(=O)c1ccc(Cl)cc1 (stereo not drawn)	0	-7	-1	35	12	.	.	OX1R Ca confirm=2;CHO Ca counter=3
O=C(NC1CN2CCC1CC2)c1cc(Cl)c([N+](=O)[O-])c2nc[nH]c12 (stereo not drawn)	-13	6	130*	1	2	49	83*
O=C1NC(=O)C(=Cc2ccc(-c3ccc(S(=O)(=O)N4CCOCC4)cc3)o2)C(=O)N1	4	-2	31	-8	8	.	.
O=[N+]([O-])c1ccc(N(CCO)CCO)c2c1no[n+]2[O-]	.	-1	.	.	6	.	.
O=C1C(=O)c2cccc3cccc1c23	-7	-7	101*	-2	7	31	42*
COC(=O)C1=C(c2ccc(OC)c(OC)c2)C[C@@H]2CC[C@H]1N2C(=O)N1CCCCC1	-17	5	3	-12	16	.	.
